Data set [1] in a line: Biodistribution in cynomolgus monkey brain striatum assessed as standardized uptake value at 65 GBq/umol, iv after 48 mins. The class given is ADME, organism-based, Macaca fascicularis. The following applies: in vivo, 0.8 h. The method, boiled down:
(§1)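 Anesthetized cynomolgus monkeys (3.4, 4.8 kg; ketamine/xylazine i.m., head in stereotactic frame). [11C] radioligand given as i.v. bolus over about 5 s: 56–100 MBq, 0.33–0.81 µg carrier. Brain scanned on ECAT EXACT HR for 93 min. Regions defined on a monkey brain atlas. Decay-corrected activity expressed as %SUV (% injected activity per g tissue × body weight).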

Data set [2] concerns Pons. The data set is described as follows: Biodistribution in cynomolgus monkey brain pons assessed as standardized uptake value at 65 GBq/umol, iv after 24 mins. Type of data set: ADME, organism-based, Macaca fascicularis. The following applies: in vivo, 0.4 h. The method, boiled down: as §1
A short description of data set [3]: Biodistribution in cynomolgus monkey plasma assessed as unchanged drug level at 65 GBq/umol, iv after 45 mins. Type of data set: ADME, organism-based, Macaca fascicularis. The following applies: read-out: Activity. The method, boiled down: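 Venous blood (1 mL) taken 5, 15, 30 and 45 min after i.v. radioligand in anesthetized monkey. Plasma (0.5 mL) mixed with MeCN containing carrier standard and centrifuged at 2000 × g for 1 min. Supernatant counted, then analyzed by reverse-phase radio-HPLC with a MeCN/0.01 M H3PO4 gradient. Parent expressed as % of plasma radioactivity.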

The nature of data set [4]: Biodistribution in cynomolgus monkey brain striatum assessed as standardized uptake value at 56 GBq/umol, iv after 1.5 mins. Type of data set: ADME, organism-based, Macaca fascicularis. The conditions noted are these: in vivo, 0.025 h. In a few lines: as §1
Data set [5] in a line: Biodistribution in cynomolgus monkey brain striatum assessed as standardized uptake value at 56 GBq/umol, iv after 90 mins. The class given is ADME, organism-based, Macaca fascicularis. The following applies: in vivo, 1.5 h. In a few lines: as §1
The next data set concerns the target Histamine H3 receptor (Homo sapiens, UniProt Q9Y5N1). The data set is described as follows: Displacement of [3H]alpha methyl histamine from human cloned histamine H3 receptor. (In general: Displacement assays read how much labelled ligand stays bound in the presence of the test substance.)
Another data set addresses Cannabinoid receptor 1 (Homo sapiens, UniProt P21554). The data set can be described thus: Binding affinity to human CB1 receptor by [35S]GTPgammaS binding assay. Type of data set: functional. On the technique in general: GTPγS is a poorly hydrolysed GTP analogue; its binding reports G protein activation.
The target in a further data set is Cannabinoid receptor 2 (Homo sapiens, UniProt P34972). The data set can be described thus: Binding affinity to human CB2 receptor by [35S]GTPgammaS binding assay. Type of data set: functional. In a few lines: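 Recombinant human CB2 membranes (7 µg/well) in buffer with 100 mM NaCl, 5 mM MgCl2, 1 mM EDTA, 50 mM HEPES, 10 µM GDP, 100 µM DTT, 0.01% BSA. Incubation 45 min at 30 °C, then filtration and scintillation counting. Nonspecific binding with 20 µM GTPγS. IC50 converted to Ki by Cheng-Prusoff; triplicates.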
Chain of Cannabinoid receptor 2 (P34972 whole entry): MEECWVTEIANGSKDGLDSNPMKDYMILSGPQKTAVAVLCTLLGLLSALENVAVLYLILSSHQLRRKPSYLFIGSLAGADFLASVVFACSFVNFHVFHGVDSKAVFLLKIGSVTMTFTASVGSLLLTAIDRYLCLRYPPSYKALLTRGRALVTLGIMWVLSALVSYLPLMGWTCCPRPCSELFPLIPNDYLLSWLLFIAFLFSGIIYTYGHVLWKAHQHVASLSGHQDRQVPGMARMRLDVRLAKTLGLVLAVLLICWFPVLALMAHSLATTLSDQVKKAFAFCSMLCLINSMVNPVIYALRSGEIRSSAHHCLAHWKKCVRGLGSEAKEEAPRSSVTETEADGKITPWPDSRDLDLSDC

The next data set concerns the target Histamine H2 receptor (Homo sapiens, UniProt P25021). The data set can be described thus: Displacement of [3H]tiotidine from human cloned histamine H2 receptor.
In data set [6] the target is 5-hydroxytryptamine receptor 2A (Homo sapiens, UniProt P28223). The data set is described as follows: Displacement of [3H]ketanserin from human cloned 5HT2A receptor.
Chain of 5-hydroxytryptamine receptor 2A (P28223 whole entry): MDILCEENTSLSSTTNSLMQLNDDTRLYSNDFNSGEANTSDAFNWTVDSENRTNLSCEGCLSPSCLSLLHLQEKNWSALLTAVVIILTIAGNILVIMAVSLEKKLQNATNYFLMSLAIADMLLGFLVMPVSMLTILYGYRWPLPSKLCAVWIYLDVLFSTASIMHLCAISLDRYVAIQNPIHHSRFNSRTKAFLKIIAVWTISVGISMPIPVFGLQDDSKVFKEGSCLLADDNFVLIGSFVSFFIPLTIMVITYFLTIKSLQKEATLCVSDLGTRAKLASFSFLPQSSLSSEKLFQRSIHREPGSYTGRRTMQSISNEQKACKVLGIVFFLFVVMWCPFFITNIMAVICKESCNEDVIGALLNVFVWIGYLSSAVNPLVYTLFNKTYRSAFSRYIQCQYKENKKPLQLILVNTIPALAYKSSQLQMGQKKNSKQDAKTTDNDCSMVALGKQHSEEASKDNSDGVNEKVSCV
Data set [7] deals with Pons. The data set is described as follows: Biodistribution in cynomolgus monkey brain pons assessed as standardized uptake value at 78 GBq/umol, iv after 90 mins. Type of data set: ADME, organism-based, Macaca fascicularis. The conditions noted are these: in vivo, 1.5 h. In a few lines: as §1
Data set [8] concerns Pons. The data set can be described thus: Biodistribution in cynomolgus monkey brain pons assessed as standardized uptake value at 78 GBq/umol, iv after 24 mins. Type of data set: ADME, organism-based, Macaca fascicularis. The conditions noted are these: in vivo, 0.4 h. In a few lines:
as §1

Data set [9] is described as follows: Biodistribution in cynomolgus monkey brain striatum assessed as standardized uptake value at 78 GBq/umol, iv after 90 mins. The class given is ADME, organism-based, Macaca fascicularis. The following applies: in vivo, 1.5 h. The method, boiled down: as §1
Data set [10] can be described thus: Biodistribution in cynomolgus monkey brain striatum assessed as standardized uptake value at 78 GBq/umol, iv after 30 mins. Type of data set: ADME, organism-based, Macaca fascicularis. The following applies: in vivo, 0.5 h. The method, boiled down:
as §1

The subject of data set [11] is Brain. The data set is described as follows: Biodistribution in 1 mg/kg, iv N-(4-fluorobenzyl)-4-(3-(piperidin-1-yl)-1H-indol-1-ylsulfonyl)benzamide pretreated cynomolgus monkey brain assessed as standardized uptake value at […], iv after 15 mins. Type of data set: ADME, organism-based, Macaca fascicularis. Also noted: dose 1 mg/kg, route intravenous. The conditions noted are these: in vivo, 0.25 h.

Data set [12] deals with Brain. The data set is described as follows: Biodistribution in 1 mg/kg, iv N-(4-fluorobenzyl)-4-(3-(piperidin-1-yl)-1H-indol-1-ylsulfonyl)benzamide pretreated cynomolgus monkey brain assessed as standardized uptake value at […], iv after 90 mins. The class given is ADME, organism-based, Macaca fascicularis. Also noted: dose 1 mg/kg, route intravenous. The conditions noted are these: in vivo, 1.5 h.

Chain of Cannabinoid receptor 1 (P21554 whole entry): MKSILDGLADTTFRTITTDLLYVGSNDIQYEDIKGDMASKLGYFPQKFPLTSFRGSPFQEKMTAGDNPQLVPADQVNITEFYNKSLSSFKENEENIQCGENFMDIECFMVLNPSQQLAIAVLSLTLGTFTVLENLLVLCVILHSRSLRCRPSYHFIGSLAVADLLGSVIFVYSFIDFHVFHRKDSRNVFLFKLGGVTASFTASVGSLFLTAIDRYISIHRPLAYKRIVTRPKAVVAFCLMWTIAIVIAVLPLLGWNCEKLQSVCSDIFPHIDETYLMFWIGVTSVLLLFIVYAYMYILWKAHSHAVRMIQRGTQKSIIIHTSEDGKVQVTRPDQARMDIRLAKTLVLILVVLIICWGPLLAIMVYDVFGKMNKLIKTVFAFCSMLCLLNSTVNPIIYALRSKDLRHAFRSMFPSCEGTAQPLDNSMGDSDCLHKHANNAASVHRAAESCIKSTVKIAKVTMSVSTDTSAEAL
Chain of Histamine H2 receptor (P25021 whole entry): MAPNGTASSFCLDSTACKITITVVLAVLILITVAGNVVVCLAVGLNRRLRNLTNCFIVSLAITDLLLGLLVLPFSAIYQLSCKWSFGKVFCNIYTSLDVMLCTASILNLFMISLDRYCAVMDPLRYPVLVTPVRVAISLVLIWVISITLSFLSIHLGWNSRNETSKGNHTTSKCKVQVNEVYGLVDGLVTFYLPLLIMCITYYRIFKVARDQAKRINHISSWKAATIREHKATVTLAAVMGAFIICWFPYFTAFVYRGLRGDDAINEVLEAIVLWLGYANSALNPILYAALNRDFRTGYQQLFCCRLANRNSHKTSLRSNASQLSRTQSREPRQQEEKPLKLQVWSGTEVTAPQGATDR
Chain of Histamine H3 receptor (Q9Y5N1 whole entry): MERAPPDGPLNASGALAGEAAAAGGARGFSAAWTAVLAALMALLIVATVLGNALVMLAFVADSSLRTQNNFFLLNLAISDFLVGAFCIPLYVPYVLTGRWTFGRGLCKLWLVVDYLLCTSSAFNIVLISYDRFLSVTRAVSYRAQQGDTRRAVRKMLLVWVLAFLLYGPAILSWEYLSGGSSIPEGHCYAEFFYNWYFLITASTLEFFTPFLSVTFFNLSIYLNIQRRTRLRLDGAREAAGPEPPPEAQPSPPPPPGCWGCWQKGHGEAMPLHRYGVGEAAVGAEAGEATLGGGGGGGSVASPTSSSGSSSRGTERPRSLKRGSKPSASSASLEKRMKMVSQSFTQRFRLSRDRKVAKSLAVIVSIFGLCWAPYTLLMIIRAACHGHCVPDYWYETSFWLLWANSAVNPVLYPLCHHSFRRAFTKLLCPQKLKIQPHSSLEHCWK

`N#[11C]c1ccc(S(=O)(=O)/N=C(\N)N2C[C@H](c3ccccc3)C(c3ccc(Cl)cc3)=N2)cc1`: the values for the Drug uptake (in [1]; in the data set on Pons [2]) were 200% and 125%, respectively. Further, in data set [3], the remaining at 0.75 h stood at 50%.
`N#[11C]c1ccc(S(=O)(=O)/N=C(\N)N2C[C@@H](c3ccccc3)C(c3ccc(Cl)cc3)=N2)cc1`: the Drug uptake in data set [4] worked out at 280%; in data set [5] it was 95%.
Take `N#Cc1ccc(S(=O)(=O)/N=C(\N)N2C[C@H](c3ccccc3)C(c3ccc(Cl)cc3)=N2)cc1`: the Ki (as a rule, the dissociation constant of the complex between target and ligand, obtained from inhibition or displacement) at Histamine H3 receptor was above 10000 nM; at Cannabinoid receptor 1, 0.5 nM; on Cannabinoid receptor 2 it was above 5000 nM; at Histamine H2 receptor it was above 10000 nM; in [6] it was above 7710 nM. Also, the IC50 (as a rule, the concentration at which inhibition is half-maximal) at Cannabinoid receptor 1 is 2.8 nM; at Cannabinoid receptor 2, above 33000 nM.
Regarding `N/C(=N\S(=O)(=O)c1ccc(I)cc1)N1C[C@H](c2ccccc2)C(c2ccc(Cl)cc2)=N1`, at Cannabinoid receptor 1, the IC50 is 1.9 nM and the inhibitory constant (Ki) was 0.3 nM. On Cannabinoid receptor 2, the IC50 was above 33000 nM and the Ki is above 5000 nM.
In the same order, the values of `N/C(=N\S(=O)(=O)c1ccc(I)cc1)N1C[C@@H](c2ccccc2)C(c2ccc(Cl)cc2)=N1` are 104 nM, 17.4 nM, above 33000 nM and above 5000 nM.
Take `N#Cc1ccc(S(=O)(=O)/N=C(\N)N2C[C@@H](c3ccccc3)C(c3ccc(Cl)cc3)=N2)cc1`: at Cannabinoid receptor 1, the IC50 came to 100 nM and the Ki stood at 16.9 nM. Moreover, at Cannabinoid receptor 2, the IC50 is above 33000 nM and the Ki is above 5000 nM.
On to `N#[11C]c1ccc(S(=O)(=O)/N=C(\N)N2CC(c3ccccc3)C(c3ccc(Cl)cc3)=N2)cc1` (racemic), for which the Drug uptake in the data set on Pons [7] is 124%; in the data set on Pons [8], 150%; in data set [9], 180%; in data set [10], 220%; in the data set with Brain [11], 175%; in the data set with Brain [12], 85%.
